Blank lines part the entries; values can stand above or below the molecule they belong to. Activity calls are given as the source filed them. No cut-off for these calls is given here.
Experiments:
A549 = test: Cytotoxicity against human A549 cells after 48 hrs by MTT assay; assay type: functional, cell-based; conditions: A549, 48 h
Outline: (§1)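 A549, HeLa and MCF7 cells were grown in DMEM with 10% FBS, and DU145 in MEM with non-essential amino acids, pyruvate, insulin and 10% FBS. Cells were plated 24 h before dosing, then exposed continuously for 48 h at 1, 10, 25 and 100 µM in triplicate wells. MTT was added for 60 min, dissolved in DMSO and read at 560 nm. IC50 was taken from dose-response curves against control, as mean ± SD of three independent experiments.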

DU-145 = test: Cytotoxicity against human DU145 cells after 48 hrs by MTT assay; assay type: functional, cell-based; conditions: DU-145, 48 h; outline: as §1
HeLa [1] = test: Cytotoxicity against human HeLa cells after 48 hrs by MTT assay; assay type: functional, cell-based; outline: as §1
MCF7 = test: Cytotoxicity against human MCF7 cells after 48 hrs by MTT assay; assay type: functional, cell-based; conditions: MCF7, 48 h; outline: as §1
Tubulin (Bos taurus) = Tubulin (Bos taurus) (UniProt Q6B856+Q862L2+Q862F3); conditions: at 10 µM
Tubulin = Tubulin (Bos taurus, UniProt Q6B856+Q862L2+Q862F3); test: Inhibition of bovine brain tubulin polymerization measured for 1 hr by fluorescence assay
HeLa [2] = test: Cell cycle arrest in human HeLa cells assessed as accumulation at G2/M phase at 10 uM after 24 hrs by FACS analysis (reference value: 26.75%); assay type: functional
HeLa [3] = test: Cell cycle arrest in human HeLa cells assessed as disruption of microtubule organization at 10 uM after 24 hrs by DAPI staining-based immunohistochemistry relative to control; assay type: functional
Outline: (§2)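 HeLa cells were grown on coverslips and treated 24 h at 10 µM. They were fixed in 3.5% formaldehyde/PBS pH 7.4 for 10 min, permeabilized with 0.5% Triton X-100/0.05% Tween-20 and blocked in 2% BSA. Staining used anti-tubulin (1:200, 4 h, room temperature) then FITC anti-mouse (1:500, 1 h). Cells were mounted with DAPI and imaged by confocal microscopy.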

HeLa [4] = test: Cell cycle arrest in human HeLa cells assessed as planar arrangement of chromosomes with distinct microtubule organization centres at 10 uM after 24 hrs by DAPI staining-based immunohistochemistry relative to control; assay type: functional; outline: as §2
HeLa [5] = test: Cell cycle arrest at G2/M phase in human HeLa cells assessed as increase in cyclin B1 expression at 10 uM after 24 hrs by immunoblot analysis relative to control; assay type: functional, cell-based
HeLa [6] = test: Cell cycle arrest at G2/M phase in human HeLa cells assessed as increase in soluble form of tubulin at 10 uM after 24 hrs by immunoblot analysis relative to control; assay type: functional, cell-based
Outline: (§3)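 HeLa cells seeded at 1×10^5 per well in complete growth medium and treated 24 h (test compounds 10 µM; nocodazole 2 µM as positive control; DMSO controls). Soluble tubulin was taken by 3 min permeabilization at 30 °C in PIPES-KOH pH 6.8/0.2% Triton X-100/glycerol buffer, and insoluble pellet fraction in Laemmli buffer. Equal volumes were run on SDS-10% PAGE and probed with mouse anti-α-tubulin, with HRP secondary and ECL detection.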

HeLa [7] = test: Cell cycle arrest at G2/M phase in human HeLa cells assessed as reduction in polymerized form of tubulin at 10 uM after 24 hrs by immunoblot analysis relative to control; assay type: functional, cell-based; outline: as §3
HeLa [8] = test: Cell cycle arrest at G2/M phase in human HeLa cells assessed as increase in cyclin B1 expression at 2 uM after 24 hrs by immunoblot analysis relative to control; assay type: functional, cell-based
HeLa [9] = test: Cell cycle arrest at G2/M phase in human HeLa cells assessed as soluble form of tubulin at 2 uM after 24 hrs by immunoblot analysis relative to control; assay type: functional, cell-based; outline: as §3

SMILES: COc1cc(C2=NOC(COCc3cn(Cc4cc(C)cnc4Cl)nn3)C2)cc(OC)c1OC (centres undefined)
IC50 (A549): 37.7 µM
IC50 (DU-145): 58.9 µM
IC50 (HeLa [1]): 50.5 µM
IC50 (MCF7): 85.5 µM
inhibition (Tubulin (Bos taurus)): 53%

SMILES: COc1cc(COCc2cn(Cc3cc(-c4ccccc4)cnc3N3CCSCC3)nn2)cc(OC)c1OC
IC50 (A549): 45.2 µM
IC50 (DU-145): 48.9 µM
IC50 (HeLa [1]): 31.5 µM
IC50 (MCF7): 59 µM
inhibition (Tubulin (Bos taurus)): 39%

SMILES: COc1cc(C2=NOC(COCc3cn(Cc4cc(-c5ccc(C)cc5)cnc4N4CCSCC4)nn3)C2)cc(OC)c1OC (centres undefined)
IC50 (A549): 43.2 µM
IC50 (DU-145): 87.3 µM
IC50 (HeLa [1]): 39.2 µM
IC50 (MCF7): 71.1 µM
inhibition (Tubulin (Bos taurus)): 22%

SMILES: COc1cc(COCc2cn(Cc3cc(C)cnc3N3CCSCC3)nn2)cc(OC)c1OC
IC50 (A549): 71.5 µM
IC50 (DU-145): 48.6 µM
IC50 (HeLa [1]): 61.8 µM
IC50 (MCF7): 82.1 µM
inhibition (Tubulin (Bos taurus)): 27%

SMILES: COC(=O)Nc1nc2cc(C(=O)c3cccs3)ccc2[nH]1
Activity (HeLa [8]): Active
Activity (HeLa [9]): Active

SMILES: COc1cc(COCc2cn(Cc3cc(-c4ccc(C)cc4)cnc3N3CCSCC3)nn2)cc(OC)c1OC
IC50 (A549): 33.9 µM
IC50 (DU-145): 41.9 µM
IC50 (HeLa [1]): 352 µM
IC50 (MCF7): 67.8 µM
inhibition (Tubulin (Bos taurus)): 21%

SMILES: COc1cc(COCc2cn(Cc3cc(C)cnc3N3CCOCC3)nn2)cc(OC)c1OC
IC50 (A549): 64.9 µM
IC50 (DU-145): 66.7 µM
IC50 (HeLa [1]): 35.6 µM
IC50 (MCF7): 48.5 µM
inhibition (Tubulin (Bos taurus)): 45%

Now from value to molecule, other results behind:

inhibition (Tubulin (Bos taurus)): 41%
SMILES: COc1cc(COCc2cn(Cc3cc(-c4ccc(F)cc4)cnc3Cl)nn2)cc(OC)c1OC
IC50 (A549): 50.6 µM
IC50 (DU-145): 38.8 µM
IC50 (HeLa [1]): 49.6 µM
IC50 (MCF7): 96.6 µM

IC50 (Tubulin): 6.8 µM
inhibition (Tubulin (Bos taurus)): 72%
SMILES: COc1cc(C2=NOC(COCc3cn(Cc4cc(-c5ccccc5)cnc4Cl)nn3)C2)cc(OC)c1OC (centres undefined)
IC50 (A549): 8.6 µM
IC50 (DU-145): 11.4 µM
IC50 (HeLa [1]): 7.3 µM
IC50 (MCF7): 14.6 µM
Activity (HeLa [2]): 87.79%
Activity (HeLa [3]): Active
Activity (HeLa [4]): Active
Activity (HeLa [5]): Active
Activity (HeLa [6]): Active
Activity (HeLa [7]): Active

inhibition (Tubulin (Bos taurus)): 11%
SMILES: COc1cc(-c2cc(COCc3cn(Cc4cc(-c5ccccc5)cnc4N4CCSCC4)nn3)on2)cc(OC)c1OC
IC50 (A549): 52.6 µM
IC50 (DU-145): 210 µM
IC50 (HeLa [1]): 175 µM
IC50 (MCF7): 213 µM

inhibition (Tubulin (Bos taurus)): 16%
SMILES: COc1cc(-c2cc(COCc3cn(Cc4cc(-c5ccccc5)cnc4Cl)nn3)on2)cc(OC)c1OC
IC50 (A549): 112 µM
IC50 (DU-145): 78.5 µM
IC50 (HeLa [1]): 43.1 µM
IC50 (MCF7): 68.5 µM

inhibition (Tubulin (Bos taurus)): 48%
SMILES: COc1cc(COCc2cn(Cc3cc(-c4ccc(C)cc4)cnc3N3CCOCC3)nn2)cc(OC)c1OC
IC50 (A549): 38.5 µM
IC50 (DU-145): 34.8 µM
IC50 (HeLa [1]): 35.8 µM
IC50 (MCF7): 51.7 µM

inhibition (Tubulin (Bos taurus)): 32%
SMILES: COc1cc(-c2cc(COCc3cn(Cc4cc(C)cnc4N4CCSCC4)nn3)on2)cc(OC)c1OC
IC50 (A549): 40 µM
IC50 (DU-145): 73.9 µM
IC50 (HeLa [1]): 53.4 µM
IC50 (MCF7): 82.9 µM

inhibition (Tubulin (Bos taurus)): 64%
SMILES: COc1cc(-c2cc(COCc3cn(Cc4cc(-c5ccc(C)cc5)cnc4N4CCOCC4)nn3)on2)cc(OC)c1OC
IC50 (A549): 45.3 µM
IC50 (DU-145): 52.1 µM
IC50 (HeLa [1]): 36.1 µM
IC50 (MCF7): 73.4 µM

inhibition (Tubulin (Bos taurus)): 59%
SMILES: COc1cc(-c2cc(COCc3cn(Cc4cc(-c5ccc(C)cc5)cnc4Cl)nn3)on2)cc(OC)c1OC
IC50 (A549): 30.6 µM
IC50 (DU-145): 37.3 µM
IC50 (HeLa [1]): 35.3 µM
IC50 (MCF7): 58.4 µM

inhibition (Tubulin (Bos taurus)): 22%
SMILES: COc1cc(-c2cc(COCc3cn(Cc4cc(C)cnc4Cl)nn3)on2)cc(OC)c1OC
IC50 (A549): 256 µM
IC50 (DU-145): 39.8 µM
IC50 (HeLa [1]): 57.7 µM
IC50 (MCF7): 194 µM
